Bioassay records: PubChem BioAssay, several laboratories
Most compounds without a hit are left out; they make up all but 2.4% or so of the library.
PREPL inh: inhibitors of human prolyl oligopeptidase-like enzyme PREPL | recombinant PREPL, fluorescence polarization activity-based probe | inhibition, % at 5.96 µM | actives 0.68% (n = 320,000); in the data active = inhibition above about 43%
Rpn11 inh: inhibitors of human proteasome Rpn11; inhibition, % at 20 µM; human 26S proteasome, Ub4-pepOG fluorescence polarization; 20S core pre-blocked with epoxomicin; O00487; actives 0.59% (n = 360,000); AID 588493;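 active = inhibition at 20 µM, scaled to each plate's controls, above about 33%, limit read from the data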
Target sequence (O00487 whole entry, looked up): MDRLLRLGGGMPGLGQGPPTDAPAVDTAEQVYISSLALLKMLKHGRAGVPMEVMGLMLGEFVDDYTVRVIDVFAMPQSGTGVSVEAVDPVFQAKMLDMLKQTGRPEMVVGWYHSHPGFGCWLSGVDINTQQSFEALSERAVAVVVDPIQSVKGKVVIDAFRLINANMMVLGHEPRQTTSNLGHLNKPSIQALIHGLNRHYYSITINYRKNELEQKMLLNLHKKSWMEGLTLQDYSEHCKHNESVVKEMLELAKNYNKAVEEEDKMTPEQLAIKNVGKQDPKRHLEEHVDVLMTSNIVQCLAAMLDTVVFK
HNF4A DNA FP: change in binding of human HNF4 alpha to DNA; HNF4a-FITC DNA binding, fluorescence polarization, 1 h; activity change, % at 10 µM; actives 0.3% (n = 360,000); AID 1224865; in the data active = activity change above about 30%, passing the limit was not always enough
Neddylation inh: inhibitors of human cullin neddylation; actives 0.58% (n = 360,000); inhibition, % at 25 µM; TR-FRET cullin neddylation, biochemical; P61081+Q13564; in the data active = inhibition above about 36%
Tb MetRS inh: Trypanosoma brucei MetRS inhibition | inhibition, % at 11.9 µM | actives 0.4% (n = 360,000) | purified T. brucei MetRS, ATP depletion, Kinase-Glo luminescence;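 active = inhibition above a per-plate cutoff of the control wells' mean inhibition plus 3 SD, cut at about 5.5% in these data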
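Dosing: 11.9 µM compound single dose, 0.9% DMSO; Assay system: purified T. brucei MetRS enzyme; Measured by: Kinase-Glo luciferase luminescence reporting remaining unconsumed ATP; Schedule: 15 min plus 2 h at 25 °C.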
CSN deneddyl inh: CSN deneddylation inhibition. actives 0.38% (n = 360,000). Q92905. inhibition, % at 12.5 µM. Purified CSN, SCF-Nedd8-OG deneddylation, fluorescence polarization;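 active = pattern-corrected inhibition above about 35%, with an unprinted fluorescence ratio check between 0.5 and 1.5, limit read from the data, passing the limit was not always enough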
Target sequence (Q92905 whole entry, looked up, one chain of several): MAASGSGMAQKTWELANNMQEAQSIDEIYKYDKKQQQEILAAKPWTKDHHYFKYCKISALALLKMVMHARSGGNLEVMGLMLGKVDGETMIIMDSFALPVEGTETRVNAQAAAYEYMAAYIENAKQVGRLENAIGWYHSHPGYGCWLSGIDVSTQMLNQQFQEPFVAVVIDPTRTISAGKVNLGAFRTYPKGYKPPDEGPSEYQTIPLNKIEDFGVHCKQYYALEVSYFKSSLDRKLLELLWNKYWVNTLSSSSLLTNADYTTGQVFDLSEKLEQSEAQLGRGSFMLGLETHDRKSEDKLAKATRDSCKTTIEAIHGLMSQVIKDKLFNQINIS
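Test system: Human Csn5 produced in HEK293T cells | Compound: 12.5 µM single point | Times: 90 min, room temperature | Signal: Fluorescence polarization readout | Read-out basis: % inhibition of substrate cleavage by Csn5 | Controls: no-enzyme wells high, enzyme-with-substrate wells low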
Rpn11 inh conf: Rpn11 inhibition confirmation, single concentration; purified human 26S proteasome, Ub4-pepOG fluorescence polarization; proteasome pretreated with epoxomicin; actives 29% (n = 1,900); AID 602318; shares compounds with Rpn11 inh; inhibition, % at 20 µM
MMP-2 counter-1: MMP-2 (human) inhibition counter-screen; shares compounds with Rpn11 inh; recombinant MMP-2, FRET peptide cleavage fluorescence; inhibition, % at 20 µM; actives 4% (n = 1,900); AID 602330;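 also: human MMP-2 activated beforehand with APMA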
Thrombin inh: blocks bovine thrombin, flagging nonselective RPN11 hits | inhibition, % at 20 µM | actives 13% (n = 1,900) | bovine thrombin cleavage of Ub4-pepOG, fluorescence polarization | shares compounds with Rpn11 inh | AID 602333;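 active = mean inhibition at least 40% at 20 µM, or signal 3 deviations below plate average, so some actives read negative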
TbMetRS confirm: Trypanosoma brucei MetRS inhibition confirmed; T. brucei MetRS enzyme, luminescence (ATP depletion); shares compounds with Tb MetRS inh; AID 624412; inhibition, % at 11.9 µM; actives 93% (n = 1,400); in the data active = inhibition above about 7%
Jurkat cytotox: counter-screen for T. brucei MetRS inhibitors: Jurkat cell cytotoxicity | Jurkat cells viability, ATP luminescence | inhibition, % at 8.3 µM | AID 624413 | actives 12% (n = 1,400) | shares compounds with Tb MetRS inh; in the data active = inhibition above about 15%
TbMetRS FP orth: inhibits T. brucei methionyl tRNA synthetase in orthogonal FP test; inhibition, % at 11.9 µM; shares compounds with Tb MetRS inh; AID 651607; actives 44% (n = 1,400); purified T. brucei MetRS, fluorescence polarization; in the data active = inhibition above about 17%
CSN5 deneddyl: Csn5 (human) deneddylation inhibition, single-concentration validation | shares compounds with CSN deneddyl inh | inhibition, % at 16.6 µM | AID 720654 | actives 62% (n = 540) | Csn5 deneddylation of SCF-Nedd8OG, fluorescence polarization, 90 min; in the data active = inhibition above about 50%
MMP-2 counter-2: counter-screen for CSN deneddylation inhibitors: human MMP-2 inhibition; shares compounds with CSN deneddyl inh; recombinant MMP-2, FRET substrate fluorescence, 60 min; inhibition, % at 16.6 µM; actives 33% (n = 540); AID 720655;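 active = corrected plate-normalized z-score of 5 or more, or -5 or less, or inhibition of 15% or more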
Thrombin cntr: blocks bovine thrombin in a CSN deneddylation counter-screen. shares compounds with CSN deneddyl inh. bovine thrombin cleavage of Ub4-pepOG, fluorescence polarization. inhibition, % at 16.6 µM. actives 49% (n = 540). AID 720656;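 active = inhibition at or above a set limit, with a fluorescence interference ratio between 0.5 and a set maximum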
Numbers stand for hits; 0 = inactive; - = no result given. Rule as the data show it, unless noted: active = inhibition above about 40%; inactive = the rest.

SMILES	PREPL inh	Rpn11 inh	HNF4A DNA FP	Neddylation inh	Tb MetRS inh	CSN deneddyl inh	TbMetRS confirm	Jurkat cytotox	TbMetRS FP orth	others
CCCNC(=O)N1[C@H]2CC[C@@H]1C(C(=O)OC)=C(c1cccc(Cl)c1)C2	0	0	0	0	0	0	-	-	-
CCCC(C)C1(CC)C(=O)NC(=Nc2ccccc2)NC1=O (configuration not stated)	0	0	0	0	8.7	0	17.6	0	0
CCCC1(CCC)C(=O)NC(=NCc2ccccc2)NC1=O	0	0	0	0	0	0	-	-	-
Cc1ccccc1NC(=NCCCN1CC1)Nc1ccccc1C	-	92.3	0	0	0	117.2	-	-	-	Rpn11 inh conf=98.9;MMP-2 counter-1=0;Thrombin inh=52.5;CSN5 deneddyl=0;MMP-2 counter-2=25.7;Thrombin cntr=29.2
CC(C)c1ccc(NC(=O)CCNC(=O)N2C[C@H]3C[C@@H](C2)c2cccc(=O)n2C3)cc1	0	0	0	0	0	0	-	-	-
CCOC(=O)c1ccc2[nH]c(-c3ccc(S(=O)(=O)F)cc3)cc(=O)c2c1	0	0	0	0	0	0	-	-	-
Cc1ccc(NC(=O)CN2C(=O)CN=C(c3ccccc3)c3cc(Cl)ccc32)cc1	0	0	0	0	58.7	0	80.6	0	53.0
CCCOP(=O)(OCCC)C(NC(=O)c1cc(OC)c(OC)c(OC)c1)c1ccccc1 (configuration not stated)	0	139.6	128.8	0	0	0	-	-	-	Rpn11 inh conf=0;MMP-2 counter-1=0;Thrombin inh=0
CCC(c1nnnn1Cc1ccccc1)N1CCC(n2c(=O)[nH]c3ccccc32)CC1 (configuration not stated)	-	0	0	0	0	0	-	-	-
CCOP(=O)(CCP(=O)(OCC)OCC)OCC.C[CH2][Sn]([Cl])([Cl])[CH2]C	-	0	0	0	0	0	-	-	-
CCOC(=O)c1c(NC(=O)c2c(N)n(CCCOC)c3nc4ccccc4nc23)sc2c1CCCC2	0	0	0	0	0	0	-	-	-
COc1ccc(CN2C(=O)NC(=O)/C(=C\c3ccco3)C2=O)cc1	0	43.9	0	0	0	62.0	-	-	-	Rpn11 inh conf=121.8;MMP-2 counter-1=0;Thrombin inh=0;MMP-2 counter-2=19.7;Thrombin cntr=15.0
O=C1NC(=S)N(c2ccccc2)C(=O)/C1=C/c1ccco1	0	75.6	0	0	0	53.3	-	-	-	Rpn11 inh conf=90.3;MMP-2 counter-1=60.9;Thrombin inh=0;MMP-2 counter-2=45.7;Thrombin cntr=0
N#Cc1cc2c(nc1SCC(=O)Nc1ccc(Cl)cc1)C1CCN2CC1	0	0	0	0	9.2	0	15.1	19.6	0
COc1ccc(CN2C(=O)NC(=O)/C(=C\c3cc(OC)c(OC)c(OC)c3)C2=O)cc1	0	0	0	0	0	0	-	-	-
CCCC(C)C1(CC)C(=O)NC(=Nc2ccc(F)cc2)NC1=O (configuration not stated)	0	0	0	0	0	0	-	-	-
CCN1C(=O)C(=C/C=C/c2ccco2)C(=O)N(CC)C1=S	0	-	0	0	0	0	-	-	-
CCOC(=O)c1c(-n2c(C)cc(C=C3C(=O)NC(=S)NC3=O)c2C)sc2c1CCCC2	0	43.0	0	0	0	49.0	-	-	-	Rpn11 inh conf=0;MMP-2 counter-1=0;Thrombin inh=0;CSN5 deneddyl=82.8;MMP-2 counter-2=31.3;Thrombin cntr=0
Clc1ccc(COC(Cn2ccnc2)c2ccc(Cl)cc2Cl)c(Cl)c1 (configuration not stated)	0	0	0	0	42.5	0	58.4	0	46.1
O=C1c2ccccc2C2(c3ccc(Cl)cc3)NCCN12 (configuration not stated)	0	0	0	0	0	0	-	-	-
N#Cc1cc2c(nc1SCC(=O)Nc1cc(Cl)ccc1Cl)C1CCN2CC1	0	0	0	0	0	0	-	-	-
NC(=O)OCCSc1nnc(-c2cccc(C(N)=S)c2)o1	0	0	0	0	16.1	0	10.2	0	0
O=C1NC(=O)C(=Cc2ccc(N3CCN(C(=O)c4ccccc4)CC3)c([N+](=O)[O-])c2)C(=O)N1	0	0	0	0	12.9	0	18.5	0	0
CCOCCCn1c(N)c(C(=O)Nc2sc3c(c2C(=O)OC)CCCC3)c2nc3ccccc3nc21	0	0	0	-	8.3	52.0	0	0	0	CSN5 deneddyl=92.7;MMP-2 counter-2=0;Thrombin cntr=0
CCn1nc(/C=C/c2ccccc2)nc2c(=O)n(C)c(=O)nc1-2	-	0	107.3	0	17.6	59.2	36.5	56.7	0	CSN5 deneddyl=0;MMP-2 counter-2=0;Thrombin cntr=0
SMILES	PREPL inh	Rpn11 inh	HNF4A DNA FP	Neddylation inh	Tb MetRS inh	CSN deneddyl inh	TbMetRS confirm	Jurkat cytotox	TbMetRS FP orth	others
COc1ccc2c3c1OC1C(O)C=CC4C(C2)[N+](C)(C)CCC341 (configuration not stated)	0	0	0	0	0	0	-	-	-
CC(C)N1C(=O)/C(=C/C=C/c2ccco2)C(=O)N(Cc2ccco2)C1=O	0	98.2	0	0	0	78.8	-	-	-	Rpn11 inh conf=49.2;MMP-2 counter-1=0;Thrombin inh=41.5;CSN5 deneddyl=0;MMP-2 counter-2=0;Thrombin cntr=27.4
Cc1nccc2c1[nH]c1ccc(Br)cc12	0	0	0	0	9.0	0	17.1	0	0
CCOP(=O)(OCC)/C(C#N)=C/c1ccoc1	-	53.8	0	0	0	0	-	-	-	Rpn11 inh conf=0;MMP-2 counter-1=0;Thrombin inh=0
COc1ccc(C2=NCC(=S)Nc3ccc(Cl)cc32)cc1Cl	0	0	0	0	0	0	-	-	-
CC(C)(C)c1nc(N2CCN(C(=O)c3ccco3)CC2)c2nnn(Cc3ccccc3Cl)c2n1	0	0	0	0	0	0	-	-	-
CCCC1(CCC)C(=O)NC(=Nc2ccccc2)NC1=O	0	0	0	0	12.0	0	18.7	0	0
